The text below walks through data of ChEMBL document CHEMBL4145554, “Structure-activity relationships of talaumidin derivatives: Their neurite-outgrowth promotion in vitro and optic nerve regeneration in vivo” (Eur J Med Chem, 2018).

Calls of active or inactive are those of the source. No cut-off for these calls is given here.

One experiment relates to PC-12. The experiment is described as follows: Neurite-outgrowth promoting activity in NGF-differentiated rat PC12 cells assessed as increase in neurite length at 30 uM after 4 days by methylene blue staining based phase contrast microscopic method. In kind it is functional, cell-based. A digest of the protocol: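 Cells seeded at 8 × 10^3 cells/cm2 in DMEM/10% HS/5% FBS/antibiotics, 24 h, 37 °C, 5% CO2; medium then switched to DMEM/2% HS/1% FBS with test sample plus 2 ng/mL NGF for 4 days, triplicate wells. Fixed in 4% paraformaldehyde, methylene blue stained; longest neurite of 5 differentiated cells in 5 random images per well measured, ≥100 cells per sample; Dunnett's t-test.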
On to `Cc1ccc(-c2oc(-c3ccc(C)cc3)c(C)c2C)cc1`, for which the outcome was Active. Same read-out and setting: in the case of `c1cc2c(cc1[C@@H]1CC[C@H](c3ccc4c(c3)OCO4)O1)OCO2` it was “Active”; in that of `COc1cc([C@H]2O[C@H](c3ccc4c(c3)OCO4)[C@@H](C)[C@@H]2C)ccc1O`, “Active”.

As to `COc1cc([C@H]2O[C@@H](c3ccc4c(c3)OCO4)[C@@H](C)[C@H]2C)ccc1O`, the outcome was Active.

Regarding `COc1cc([C@H]2O[C@@H](c3ccc(O)c(OC)c3)[C@@H](C)[C@H]2C)ccc1O`, the outcome was Active. The same measure, in the same setting: for `Cc1ccc([C@H]2O[C@@H](c3ccc(C)cc3)[C@@H](C)[C@H]2C)cc1` the value was “Active”. Still for that read-out and setting: in the case of `Cc1c(-c2ccc3c(c2)OCO3)oc(-c2ccc3c(c2)OCO3)c1C` it was “Active”; in that of `C[C@@H]1[C@H](C)CO[C@@H]1c1ccc2c(c1)OCO2`, “inactive”. Turning to `Cc1c(-c2ccc(O)cc2)oc(-c2ccc(O)cc2)c1C`, the outcome was Active. Same read-out and setting: in the case of `COc1ccc(-c2oc(-c3ccc(OC)cc3)c(C)c2C)cc1` it was “Active”; in that of `COc1cc(-c2oc(-c3ccc4c(c3)OCO4)c(C)c2C)ccc1O`, “Active”; in that of `COc1cc(-c2oc(-c3ccc(O)c(OC)c3)c(C)c2C)ccc1O`, “Active”. Turning to `COc1cc(C2OC(c3ccc4c(c3)OCO4)C(C)C2C)ccc1O` (racemic), the outcome was Active.

On to `COc1ccc([C@H]2O[C@@H](c3ccc(OC)cc3)[C@@H](C)[C@H]2C)cc1`, for which the result was Active. For the molecule `C[C@@H]1[C@H](C)[C@H](c2ccc(O)cc2)O[C@@H]1c1ccc(O)cc1`, the outcome was Active.

The subject of another experiment is Mus musculus. Description: In vivo neurite-outgrowth promoting activity in C57BL/6 mouse assessed as regeneration of injured optic nerve by measuring GAP-43 positive axons extending over injury site at 30 uM measured 2 weeks post optic nerve injury by fluorescence microscopic method. Type of experiment: functional, organism-based. A digest of the protocol: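 Male mice, 9 weeks old, anesthetized with intraperitoneal sodium pentobarbital (30e40 mg/kg); optic nerve crushed with forceps 1 mm behind the eyeball. Longitudinal […] cryosections (OCT) stained with anti-GAP43 (1:250) plus fluorescent secondary; regenerating axons counted manually at […] from injury site, ≥8 sections per condition, 6 mice/group; Dunnett's t-test versus injury.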
As for `COc1cc([C@H]2O[C@H](c3ccc4c(c3)OCO4)[C@@H](C)[C@@H]2C)ccc1O`, the result was Active.

In the case of `COc1cc(C2OC(c3ccc4c(c3)OCO4)C(C)C2C)ccc1O` (racemic), the result was Active.
